Reference: ChEMBL document CHEMBL2401702, “A class of sulfonamides with strong inhibitory action against the α-carbonic anhydrase from Trypanosoma cruzi” (J Med Chem, 2013)
Calls of active or inactive are those of the source. The rule behind the calls is not given here.

Columns and labels:
[1] = Inhibition of Trypanosoma cruzi carbonic anhydrase preincubated for 15 mins to 6 hrs by CO2 hydration stopped-flow assay
In short: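 Recombinant TcCA prepared in-house. Stopped-flow CO2 hydration assay with 0.2 mM phenol red read at 557 nm, in 20 mM HEPES pH 7.5 with 20 mM Na2SO4, at 20 °C. CO2 1.7–17 mM. Initial rates taken over 10–100 s and uncatalyzed rates subtracted. Inhibitor diluted down to 0.01 nM and preincubated with enzyme 15 min at room temperature or 6 h at 4 °C. KI by nonlinear least squares, mean of ≥3 determinations.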

Trypanosoma cruzi = assay: Antitrypanosomal activity against Trypanosoma cruzi epimastigotes at 64 to 256 uM by ELISA; format: functional, organism-based
In short: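 Resazurin viability assay on log-phase T. cruzi epimastigotes (strains DM28 and Y). Cultures seeded 24 h at 28 °C, plated and incubated a further 48 h at 28 °C. Resazurin added, incubation 1–6 h, then dual-wavelength absorbance at 490 and 595 nm with background subtracted. Compounds tested at 256, 128 and 64 μM. Benznidazole as reference. Three experiments, each in triplicate.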

Carbonic anhydrase 2 = Carbonic anhydrase 2 (Homo sapiens, UniProt P00918); assay: Inhibition of human carbonic anhydrase 2 preincubated for 15 mins to 6 hrs by CO2 hydration stopped-flow assay
Carbonic anhydrase 1 = Carbonic anhydrase 1 (Homo sapiens, UniProt P00915); assay: Inhibition of human carbonic anhydrase 1 preincubated for 15 mins to 6 hrs by CO2 hydration stopped-flow assay
Chain of Carbonic anhydrase 1 (P00915 whole entry): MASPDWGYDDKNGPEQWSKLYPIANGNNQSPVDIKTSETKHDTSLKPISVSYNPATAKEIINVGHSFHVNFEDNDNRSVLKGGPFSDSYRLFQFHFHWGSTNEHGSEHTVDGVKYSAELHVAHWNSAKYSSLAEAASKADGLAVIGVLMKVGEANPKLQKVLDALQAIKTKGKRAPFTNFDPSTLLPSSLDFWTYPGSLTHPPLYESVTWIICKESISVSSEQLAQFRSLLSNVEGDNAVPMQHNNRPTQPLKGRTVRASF

| Structure (SMILES) | Ki [1] [nM] | further results |
| --- | --- | --- |
| COc1ccc(CC(=O)Nc2ccc(S(N)(=O)=O)cc2)cc1 | 8 | – |
| NS(=O)(=O)c1ccc(NC(=O)Cc2ccc(F)cc2)c(Br)c1 | 9 | – |
| NS(=O)(=O)c1ccc(NC(=O)Cc2ccc(F)cc2)cc1 | 8.5 | – |
| NS(=O)(=O)c1ccc(NC(=O)Cc2ccccc2Br)c(Cl)c1 | 7.8 | – |
| NS(=O)(=O)c1ccc(NC(=O)Cc2ccccc2Br)c(F)c1 | 1.6 | Activity (Trypanosoma cruzi): inactive |
| NS(=O)(=O)c1ccc(NC(=O)Cc2ccccc2Br)cc1 | 8.9 | – |
| NS(=O)(=O)c1ccc(NC(=O)Cc2ccc(Cl)cc2)c(Cl)c1 | 7.7 | – |
| NS(=O)(=O)c1ccc(CCNC(=O)Cc2ccccc2Br)cc1 | 3.3 | Activity (Trypanosoma cruzi): inactive |
| NS(=O)(=O)c1ccc(NC(=O)Cc2ccc(Cl)cc2)c(Br)c1 | 7.1 | – |
| NS(=O)(=O)c1ccc(CNC(=O)Cc2ccc(F)cc2)cc1 | 3.7 | – |
| COc1ccc(CC(=O)Nc2ccc(S(N)(=O)=O)cc2F)cc1 | 4.1 | – |
| NS(=O)(=O)c1ccc(NC(=O)Cc2ccc(Cl)cc2)c(F)c1 | 1.2 | Activity (Trypanosoma cruzi): inactive |
| NS(=O)(=O)c1ccc(NC(=O)Cc2ccc(Cl)cc2)cc1 | 2.7 | – |

The remaining compounds from weak to strong by Ki [1], led by results:

| Ki [1] [nM] | Structure (SMILES) | further results |
| --- | --- | --- |
| 12.5 | NS(=O)(=O)c1ccc(CNC(=O)Cc2ccc(Cl)cc2)cc1 | – |
| 11.8 | NS(=O)(=O)c1ccc(CCNC(=O)Cc2ccc(Cl)cc2)cc1 | Ki (Carbonic anhydrase 2): 6.4 nM; Ki (Carbonic anhydrase 1): 9.7 nM |
| 10.9 | NS(=O)(=O)c1ccc(NC(=O)Cc2ccccc2Br)c(Br)c1 | – |
| 9.1 | NS(=O)(=O)c1ccc(CCNC(=O)Cc2ccc(F)cc2)cc1 | – |
| 9 | NS(=O)(=O)c1ccc(CNC(=O)Cc2ccccc2Br)cc1 | – |
| 8.3 | NS(=O)(=O)c1ccc(NC(=O)Cc2ccc(F)cc2)c(F)c1 | – |
| 7.9 | COc1ccc(CC(=O)Nc2ccc(S(N)(=O)=O)cc2Cl)cc1 | – |
| 7.6 | NS(=O)(=O)c1nnc(NC(=O)Cc2ccc(F)cc2)s1 | – |
| 7.5 | COc1ccc(CC(=O)NCCc2ccc(S(N)(=O)=O)cc2)cc1 | Ki (Carbonic anhydrase 2): 0.81 nM; Ki (Carbonic anhydrase 1): 3.7 nM |
| 7.4 | COc1ccc(CC(=O)NCc2ccc(S(N)(=O)=O)cc2)cc1 | – |
| 7.2 | COc1ccc(CC(=O)Nc2ccc(S(N)(=O)=O)cc2Br)cc1 | – |
| 7 | NS(=O)(=O)c1ccc(NC(=O)Cc2ccc(F)cc2)c(Cl)c1 | – |
| 0.95 | NS(=O)(=O)c1nnc(NC(=O)Cc2ccc(Cl)cc2)s1 | Activity (Trypanosoma cruzi): inactive |
| 0.83 | NS(=O)(=O)c1nnc(NC(=O)Cc2ccccc2Br)s1 | – |
| 0.51 | COc1ccc(CC(=O)Nc2nnc(S(N)(=O)=O)s2)cc1 | Activity (Trypanosoma cruzi): inactive |
